{"source": "paper PMC9303693", "about": "(Journal of Clinical Pharmacology, 2022)", "key": {"[1]": {"conditions": "cited from earlier work"}, "[2]": {"conditions": "human, plasma; cited from earlier work"}, "[3]": {"test_system": "BTK", "conditions": "cited from earlier work"}, "[4]": {"test_system": "human plasma", "experiment": "In vitro protein binding in human plasma", "assay_type": "in vitro ADME", "conditions": "human plasma"}, "[5]": {"test_system": "human plasma", "experiment": "Plasma protein binding in study 2 subjects", "assay_type": "in vitro ADME", "method_in_brief": "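Severe hepatic impairment and matched control subjects received a single oral 50-mg dose of the test compound after an overnight fast. Blood (4 mL) was drawn on day 1 at 0.863, 1.75 and 6.5 h post-dose. Binding of parent and active metabolite in the plasma was assessed by ultracentrifugation to estimate the unbound fraction.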"}, "[6]": {"assay_type": "in vivo, human", "conditions": "for AUC0‐inf, LS Mean / Cmax, LS Mean: ANOVA, exponentiated LSM"}, "[7]": {"experiment": "Urinary excretion and renal clearance after a single 50-mg dose", "assay_type": "in vivo, human", "conditions": "for mean renal clearance: ACP-5862", "method_in_brief": "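In study 2, a single oral 50-mg capsule was taken with ≈240 mL water after an overnight fast. Urine was collected predose, 0–4 h and 4–24 h post-dose and pooled per interval for each subject. Analytes were quantified by validated LC-MS/MS with deuterated internal standards over a nominal urine range of 5 to 5000 ng/mL.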"}, "[8]": {"conditions": "subjects with severe hepatic impairment"}, "[9]": {"conditions": "ACP-5862/acalabrutinib, study 2, Control (n = 8), arithmetic mean (SD)"}, "[10]": {"conditions": "ACP-5862/acalabrutinib, study 2, Severe (n = 8), arithmetic mean (SD)"}, "[11]": {"conditions": "ACP-5862, severe hepatic impairment vs control subjects"}, "[12]": {"conditions": "plasma ACP-5862, Severe vs normal hepatic function (reference)"}}, "note": "Where “and” joins values, the source holds several entries; their conditions need not be identical. Equal entries are not always repeated. Where two headings read alike, the source gives them in different places.", "data": [{"smiles": "C=CC(=O)N1CCC[C@@H](n2nc(-c3ccc(Oc4ccccc4)cc3)c3c(N)ncnc32)C1", "note": "[ibrutinib]", "values": [{"measurement": "mean AUC, fold higher compared with healthy controls", "setting": "[1]; mild hepatic impairment", "result": 2.7, "unit": "fold"}, {"measurement": "mean AUC, fold higher compared with healthy controls", "setting": "[1]; moderate hepatic impairment", "result": 8.0, "unit": "fold"}, {"measurement": "mean AUC, fold higher compared with healthy controls", "setting": "[1]; severe hepatic impairment", "result": 9.5, "unit": "fold"}]}, {"smiles": "CC#CC(=O)NCCCC(=O)c1nc(-c2ccc(C(=O)Nc3ccccn3)cc2)c2c(N)nccn12", "note": "[ACP‐5862]", "values": [{"measurement": "share of total acalabrutinib‐related material in plasma", "setting": "[2]", "result": "> 10", "unit": "%"}, {"measurement": "potency for BTK inactivation relative to parent acalabrutinib", "setting": "[3]", "result": "≈ 50%"}, {"measurement": "in vitro protein binding", "setting": "[4]; plasma concentration 1 μM (0.482 μg/mL)", "result": 98.7, "unit": "%"}, {"measurement": "in vitro protein binding", "setting": "[4]; plasma concentration 10 μM (4.82 μg/mL)", "result": 98.6, "unit": "%"}, {"measurement": "mean protein binding", "setting": "[5]; healthy matched controls", "result": "≈ 98%"}, {"measurement": "mean protein binding", "setting": "[5]; [8]", "result": "≈ 94%"}, {"measurement": "MR:AUC0‐inf (metabolite‐to‐parent ratio)", "setting": "[6]; [9]", "result": "3.59 and 3.6 ± 0.9"}, {"measurement": "MR:AUC0‐last (metabolite‐to‐parent ratio)", "setting": "[6]; [9]", "result": "3.1 ± 0.7"}, {"measurement": "MR:Cmax (metabolite‐to‐parent ratio)", "setting": "[6]; [9]", "result": "1.15 and 1.1 ± 0.4"}, {"measurement": "MR:AUC0‐last (metabolite‐to‐parent ratio)", "setting": "[6]; [10]", "result": "0.6 ± 0.4"}, {"measurement": "MR:Cmax (metabolite‐to‐parent ratio)", "setting": "[6]; [10]", "result": "0.247 and 0.2 ± 0.1"}, {"measurement": "geometric mean ratio for AUC", "setting": "[6]; [11]", "result": 0.9}, {"measurement": "geometric mean ratio for Cmax", "setting": "[6]; [11]", "result": 1.01}, {"measurement": "AUC0‐inf, LS Mean", "setting": "[6]; plasma ACP-5862, Control, n 8", "result": 817.0, "unit": "ng·h/mL"}, {"measurement": "Cmax, LS Mean", "setting": "[6]; plasma ACP-5862, Control, n 8", "result": 166.5, "unit": "ng/mL"}, {"measurement": "AUC0‐inf, LS Mean", "setting": "[6]; plasma ACP-5862, Severe, n 6", "result": 782.2, "unit": "ng·h/mL"}, {"measurement": "Cmax, LS Mean", "setting": "[6]; plasma ACP-5862, Severe, n 8", "result": 168.7, "unit": "ng/mL"}, {"measurement": "AUC0‐inf GMR: Test/Reference", "setting": "[6]; [12]", "result": 95.7, "unit": "%"}, {"measurement": "Cmax GMR: Test/Reference", "setting": "[6]; [12]", "result": 101.4, "unit": "%"}, {"measurement": "mean renal clearance", "setting": "[7]; matched control subjects with normal hepatic function", "result": 605.3, "unit": "mL/h"}, {"measurement": "mean renal clearance", "setting": "[7]; [8]", "result": 692.6, "unit": "mL/h"}, {"measurement": "amount of the metabolite excreted in urine", "setting": "[7]; ACP-5862 after 50-mg acalabrutinib, subjects with severe hepatic impairment", "result": "≈ 0.415 mg"}]}]}
